{"source": "ChEMBL document CHEMBL5715959", "about": "“Inhibition of histone methyltransferase EZH2 in Schistosoma mansoni in vitro by GSK343 reduces egg laying and decreases the expression of genes implicated in DNA replication and noncoding RNA metabolism” (2018)", "key": {"[1]": {"system": "Schistosoma mansoni", "experiment": "Antischistosomal activity against juvenile Schistosoma mansoni assessed as presence of blisters in dorsal tegument at 20 to 50 uM incubated for 48 hrs by scanning electron microscopy analysis", "format": "functional, organism-based", "settings": "dose 20-50 µM", "method_in_brief": "(§1)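 Juvenile worms recovered by perfusion, five per well in supplemented RPMI (10% FBS, antibiotics, 37°C, 5% CO2), 2 h adaptation, then exposed 48 h to compound or 0.1% DMSO. Fixed in modified Karnovsky reagent (pH 7.4), washed in cacodylate buffer, post-fixed 1 h in 1% osmium tetroxide, ethanol-dehydrated, critical-point dried, gold-sputtered and imaged by scanning electron microscopy.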"}, "[2]": {"system": "Schistosoma mansoni", "experiment": "Antischistosomal activity against adult Schistosoma mansoni assessed as increased H3K9ac level at 20 uM incubated for 48 hrs by Western blotting analysis", "format": "functional, organism-based", "method_in_brief": "(§2)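 Fifty adult worm pairs were treated 48 h with 20 μM GSK343 or vehicle in supplemented RPMI/10% FBS, then lysed in Triton buffer. Nuclear pellets were acid-extracted overnight in 0.25 M HCl at 4°C and histones were TCA-concentrated. 10 μg went on 15% SDS-PAGE and nitrocellulose, probed with anti-H3K27me3, K9ac, K27ac or K4me3, then IRDye secondaries; infrared densitometry was normalized to anti-H3. Three biological replicates; t-test.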"}, "[3]": {"system": "Schistosoma mansoni", "experiment": "Cytotoxicity against Schistosoma mansoni assessed as decrease in viability at 20 uM incubated for 5 days by CellTiter-Glo Luminescent assay relative to control", "format": "functional", "settings": "time 5 day", "method_in_brief": "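Newly transformed schistosomula pre-cultured 16 h in M169 with 2% FBS, serotonin, hypoxanthine, hydrocortisone, triiodothyronine and antibiotics at 37°C, 5% CO2, then 100–120 per well exposed up to 5 days to compound or 0.1% DMSO. ATP in intact larvae read by luminescence, expressed as % of vehicle; three replicate experiments, two-way ANOVA.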"}, "[4]": {"system": "Schistosoma mansoni", "experiment": "Antischistosomal activity against Schistosoma mansoni assessed as increased caspase 3/7 activity at 20 uM incubated for 48 hrs by Caspase 3/7 reagent based luminescence assay", "format": "functional", "method_in_brief": "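2,000 schistosomula per well were kept in supplemented M169 with 20 μM GSK343 or 0.1% DMSO for 48 h. Medium was replaced, reporter lysis buffer added, then Caspase-Glo 3/7 reagent for 3 h in the dark with agitation before reading luminescence. The negative control lacked reagent. Three experiments, each with 20,000 schistosomula.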"}, "[5]": {"system": "Schistosoma mansoni", "experiment": "Antischistosomal activity against Schistosoma mansoni assessed as change in size at 20 uM incubated for 24 hrs by scanning electron microscopy analysis", "format": "functional, organism-based", "method_in_brief": "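Newly transformed schistosomula were held 16 h in M169 with 2% FBS, serotonin, hypoxanthine, hydrocortisone, triiodothyronine and antibiotics at 37°C, 5% CO2, at 2,000 per well. They were then exposed to 20 μM GSK343 or 0.1% DMSO for 24 and 48 h. Fixation was modified Karnovsky (pH 7.4) with 1% osmium post-fix, then ethanol dehydration, critical-point drying, gold coating and SEM. Lengths came from three experiments, each with 20 schistosomula.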"}, "[6]": {"system": "Schistosoma mansoni", "experiment": "Antischistosomal activity against adult Schistosoma mansoni assessed as decreased H3K27me3 level at 20 uM incubated for 48 hrs by Western blotting analysis", "format": "functional, organism-based", "method_in_brief": "as §2"}, "[7]": {"system": "Schistosoma mansoni", "experiment": "Antischistosomal activity against juvenile Schistosoma mansoni assessed as damaged dorsal surface ridge at 20 to 50 uM incubated for 48 hrs by scanning electron microscopy analysis", "format": "functional, organism-based", "settings": "dose 20-50 µM", "method_in_brief": "as §1"}, "[8]": {"system": "Schistosoma mansoni", "experiment": "Antischistosomal activity against Schistosoma mansoni assessed as increased H3K9ac level in schistosomula at 20 uM incubated for 48 hrs by Western blotting analysis", "format": "functional, organism-based", "method_in_brief": "(§3)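 About 10,000 schistosomula were treated 48 h with 20 μM GSK343 or vehicle, then sonicated in Triton X-100 lysis buffer with PMSF and protease inhibitors. Supernatant nuclear extract (BCA-quantified, 10 μg) was run on 15% SDS-PAGE and blotted to nitrocellulose. Blots were probed with mark-specific monoclonal antibodies, then IRDye secondaries; infrared imaging was used and signals were normalized to total H3. t-test.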"}, "[9]": {"system": "Schistosoma mansoni", "experiment": "Antischistosomal activity against Schistosoma mansoni assessed as down-regulated FA binding protein mRNA level in schistosomula at 20 uM incubated for 48 hrs by RT-qPCR analysis", "format": "functional, organism-based", "method_in_brief": "(§4)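 Schistosomula (supplemented M169) or adult worms (supplemented RPMI) were treated 48 h with 20 μM GSK343 or 0.1% DMSO at 37°C, 5% CO2. qPCR normalizer genes were chosen from RNA-seq data as those with TPM >1 and a treated/control ratio of 0.9–1.1 that were not differentially expressed. Relative expression was calculated by comparative Ct; significance by t-test.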"}, "[10]": {"system": "Schistosoma mansoni", "experiment": "Induction of apoptosis in Schistosoma mansoni assessed as DNA fragmentation at 20 uM incubated for 72 hrs by TUNEL staining based inverted microscope analysis", "format": "functional, organism-based", "method_in_brief": "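Schistosomula, 2,000 per well in supplemented M169 after 16 h pre-culture, exposed 72 h to compound or DMSO, then fixed 60 min, permeabilized and TUNEL-labelled for DNA strand breaks. Mounted with DAPI counterstain and imaged by ApoTome fluorescence microscopy at 40× objective.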"}, "[11]": {"system": "Schistosoma mansoni", "experiment": "Antischistosomal activity against adult Schistosoma mansoni assessed as increased H3K4me3 level at 20 uM incubated for 48 hrs by Western blotting analysis", "format": "functional, organism-based", "method_in_brief": "as §2"}, "[12]": {"system": "Schistosoma mansoni", "experiment": "Antischistosomal activity against adult Schistosoma mansoni assessed as dead worms at 50 uM incubated for 48 hrs by inverted microscope analysis", "format": "functional, organism-based", "method_in_brief": "(§5)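 Paired adult worms were cultured in RPMI/10% FBS with antibiotics at 37°C, 5% CO2, with GSK343 or 0.1% DMSO. They were viewed by inverted microscope at 3, 6, 12, 24 and 48 h. Motility was scored on a 0–3 scale (3 full movement, 1.5 partial or immobile but alive, 0 dead); death meant no movement over more than 2 min. Pairing was recorded. Three experiments, each with 10 pairs; mean ± SD.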"}, "[13]": {"system": "Schistosoma mansoni", "experiment": "Antischistosomal activity against female Schistosoma mansoni assessed as down-regulated nanos mRNA level at 20 uM incubated for 48 hrs by RT-qPCR analysis", "format": "functional, organism-based", "method_in_brief": "as §4"}, "[14]": {"system": "Schistosoma mansoni", "experiment": "Antischistosomal activity against adult Schistosoma mansoni assessed as drastic reduction in pairing of couples at 50 uM incubated for 3 hrs by inverted microscope analysis relative to control", "format": "functional", "design": "scale not given: the % may be the effect or the level left", "method_in_brief": "as §5"}, "[15]": {"system": "Schistosoma mansoni", "experiment": "Cytotoxicity against adult Schistosoma mansoni assessed as reduction in ATP quantification at 20 uM incubated for 48 hrs by CellTiter-Glo Luminescent assay relative to control", "format": "functional", "design": "scale not given: the % may be the effect or the level left", "method_in_brief": "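Worm pairs in supplemented RPMI (10% FBS, 37°C, 5% CO2) exposed 48 h to compound or 0.1% DMSO. ATP measured by luminescence in freshly lysed worms and expressed as % of vehicle signal; three replicate experiments, 10 pairs each, mean ± SD.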"}, "[16]": {"system": "Schistosoma mansoni", "experiment": "Antischistosomal activity against Schistosoma mansoni assessed as increased H3K27ac level in schistosomula at 20 uM incubated for 48 hrs by Western blotting analysis", "format": "functional, organism-based", "method_in_brief": "as §3"}, "[17]": {"system": "Schistosoma mansoni", "experiment": "Antischistosomal activity against Schistosoma mansoni assessed as down-regulated Glucose transport protein mRNA level in schistosomula at 20 uM incubated for 48 hrs by RT-qPCR analysis", "format": "functional, organism-based", "method_in_brief": "as §4"}}, "note": "Active and inactive are the calls of the source. The calls are words filed in the database; no cut-off is given here."}
{"smiles": "CCCc1cc(C)[nH]c(=O)c1CNC(=O)c1cc(-c2ccnc(N3CCN(C)CC3)c2)cc2c1cnn2C(C)C", "values": [{"measurement": "Activity", "setting": "[1]", "result": "Active"}, {"measurement": "Activity", "setting": "[2]", "result": "Active"}, {"measurement": "Activity", "setting": "[3]", "result": 70, "unit": "%"}, {"measurement": "fold change (FC)", "setting": "[4]", "result": 17}, {"measurement": "Activity", "setting": "[5]", "result": "inactive"}, {"measurement": "Activity", "setting": "[6]", "result": "Active"}, {"measurement": "Activity", "setting": "[7]", "result": "Active"}, {"measurement": "Activity", "setting": "[8]", "result": "Active"}, {"measurement": "Activity", "setting": "[9]", "result": "Active"}, {"measurement": "Activity", "setting": "[10]", "result": "Active"}, {"measurement": "Activity", "setting": "[11]", "result": "Active"}, {"measurement": "Activity", "setting": "[12]", "result": "Active"}, {"measurement": "Activity", "setting": "[13]", "result": "Active"}, {"measurement": "Activity", "setting": "[14]", "result": "~0", "unit": "%"}, {"measurement": "Activity", "setting": "[15]", "result": 50, "unit": "%"}, {"measurement": "Activity", "setting": "[16]", "result": "Active"}, {"measurement": "Activity", "setting": "[17]", "result": "Active"}]}
